Data as given in ChEMBL document CHEMBL4330096, “Discovery of potent and selective 5-azaindazole inhibitors of leucine-rich repeat kinase 2 (LRRK2) - Part 1” (Bioorg Med Chem Lett, 2019).

Experiments:
[1] = target: 3-phosphoinositide-dependent protein kinase 1 (Homo sapiens) (UniProt O15530); test: Inhibition of PDK1 (unknown origin) at 10 uM relative to control
[2] = target: Casein kinase 2 (Homo sapiens) (UniProt P67870+P68400+P19784+Q8NEV1); test: Inhibition of CK2 (unknown origin) at 10 uM relative to control; format: protein assay
Method in brief: (§1)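 Single-point screen of each compound against a panel of 59 protein kinases, at 1 or 10 μM. The panel data are also summarised as a rescaled geometric mean selectivity score.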

[3] = target: Tyrosine-protein kinase Yes (Homo sapiens) (UniProt P07947); test: Inhibition of YES1 (unknown origin) at 10 uM relative to control
Method in brief: (§2)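 Single-concentration screen across a panel of 59 protein kinases, with each compound tested at one fixed concentration. The read-out is residual kinase activity relative to control. Panel results are also condensed into a rescaled geometric mean (RGM) selectivity score.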

[4] = target: Mitogen-activated protein kinase 14 (Homo sapiens) (UniProt Q16539); test: Inhibition of p38a MAPK (unknown origin) at 10 uM relative to control
Method in brief: as §2

[5] = target: Ribosomal protein S6 kinase alpha-5 (Homo sapiens) (UniProt O75582); test: Inhibition of MSK1 (unknown origin) at 10 uM relative to control
Method in brief: (§3)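 Single-concentration screen of each compound against a 59-protein-kinase panel, run at 10 µM or 1 µM. Activity relative to control is shown as a heat map across the panel.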

[6] = target: Tyrosine-protein kinase Lck (Homo sapiens) (UniProt P06239); test: Inhibition of Lck (unknown origin) at 10 uM relative to control
Method in brief: as §1

[7] = target: Serine/threonine-protein kinase PAK 4 (Homo sapiens) (UniProt O96013); test: Inhibition of PAK4 (unknown origin) at 10 uM relative to control
Method in brief: as §3

[8] = target: T1, Serine/threonine-protein kinase 3 (Homo sapiens) (UniProt Q13188); test: Inhibition of MST2 (unknown origin) at 10 uM relative to control
T1 sequence (whole entry): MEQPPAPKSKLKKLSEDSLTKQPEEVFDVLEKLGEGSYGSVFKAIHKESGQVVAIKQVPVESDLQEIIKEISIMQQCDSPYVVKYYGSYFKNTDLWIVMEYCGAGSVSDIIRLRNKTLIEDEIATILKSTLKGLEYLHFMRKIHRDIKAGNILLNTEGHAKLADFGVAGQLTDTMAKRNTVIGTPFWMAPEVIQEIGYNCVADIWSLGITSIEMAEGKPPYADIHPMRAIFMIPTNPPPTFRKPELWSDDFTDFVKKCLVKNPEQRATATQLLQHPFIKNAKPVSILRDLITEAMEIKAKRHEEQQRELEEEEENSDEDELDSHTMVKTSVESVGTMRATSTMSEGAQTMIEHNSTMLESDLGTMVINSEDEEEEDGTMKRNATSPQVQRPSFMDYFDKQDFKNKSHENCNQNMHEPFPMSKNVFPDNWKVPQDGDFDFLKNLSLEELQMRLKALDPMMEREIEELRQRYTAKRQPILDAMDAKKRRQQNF
Method in brief: as §3

[9] = target: T2, Serine/threonine-protein kinase Chk1 (Homo sapiens) (UniProt O14757); test: Inhibition of CHK1 (unknown origin) at 10 uM relative to control
T2 sequence (whole entry): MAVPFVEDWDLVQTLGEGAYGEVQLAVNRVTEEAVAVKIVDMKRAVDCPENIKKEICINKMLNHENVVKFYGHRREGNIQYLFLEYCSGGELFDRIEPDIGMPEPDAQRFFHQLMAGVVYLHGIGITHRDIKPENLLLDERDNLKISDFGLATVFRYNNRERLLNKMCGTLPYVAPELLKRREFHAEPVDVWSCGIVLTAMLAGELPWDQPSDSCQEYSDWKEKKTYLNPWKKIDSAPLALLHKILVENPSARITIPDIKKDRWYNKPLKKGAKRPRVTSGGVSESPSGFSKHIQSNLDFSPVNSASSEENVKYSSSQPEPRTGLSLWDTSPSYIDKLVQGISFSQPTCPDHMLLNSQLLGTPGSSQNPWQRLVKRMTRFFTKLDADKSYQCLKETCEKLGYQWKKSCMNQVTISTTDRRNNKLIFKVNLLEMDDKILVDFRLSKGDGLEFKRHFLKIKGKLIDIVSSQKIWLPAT
Method in brief: as §1

[10] = target: Glycogen synthase kinase-3 beta (Homo sapiens) (UniProt P49841); test: Inhibition of GSK3b (unknown origin) at 10 uM relative to control
Method in brief: as §1

[11] = target: Fibroblast growth factor receptor 1 (Homo sapiens) (UniProt P11362); test: Inhibition of FGFR1 (unknown origin) at 10 uM relative to control
Method in brief: as §1

[12] = target: Aurora kinase B (Homo sapiens) (UniProt Q96GD4); test: Inhibition of Aurora B (unknown origin) at 10 uM relative to control
Method in brief: as §1

[13] = target: Tyrosine-protein kinase CSK (Homo sapiens) (UniProt P41240); test: Inhibition of CSK (unknown origin) at 10 uM relative to control
Method in brief: as §1

[14] = target: Mitogen-activated protein kinase 8 (Homo sapiens) (UniProt P45983); test: Inhibition of JNK1 (unknown origin) at 10 uM relative to control
Method in brief: as §1

[15] = target: Ribosomal protein S6 kinase beta-1 (Homo sapiens) (UniProt P23443); test: Inhibition of S6K1 (unknown origin) at 10 uM relative to control
Method in brief: as §2

[16] = target: SRSF protein kinase 1 (Homo sapiens) (UniProt Q96SB4); test: Inhibition of SRPK1 (unknown origin) at 10 uM relative to control
Method in brief: as §2

[17] = target: Ribosomal protein S6 kinase alpha-1 (Homo sapiens) (UniProt Q15418); test: Inhibition of RSK1 (unknown origin) at 10 uM relative to control
Method in brief: as §3

[18] = target: Serine/threonine-protein kinase Chk2 (Homo sapiens) (UniProt O96017); test: Inhibition of CHK2 (unknown origin) at 10 uM relative to control
Method in brief: as §1

[19] = target: Serine/threonine-protein kinase Nek6 (Homo sapiens) (UniProt Q9HC98); test: Inhibition of NEK6 (unknown origin) at 10 uM relative to control
Method in brief: as §3

[20] = target: Insulin-like growth factor 1 receptor (Homo sapiens) (UniProt P08069); test: Inhibition of IGF1R (unknown origin) at 10 uM relative to control
Method in brief: as §1

[21] = target: Mitogen-activated protein kinase 9 (Homo sapiens) (UniProt P45984); test: Inhibition of JNK2 (unknown origin) at 10 uM relative to control
Method in brief: as §1

[22] = target: Ribosomal protein S6 kinase alpha-3 (Homo sapiens) (UniProt P51812); test: Inhibition of RSK2 (unknown origin) at 10 uM relative to control
Method in brief: as §2

[23] = target: Serine/threonine-protein kinase 26 (Homo sapiens) (UniProt Q9P289); test: Inhibition of MST4 (unknown origin) at 10 uM relative to control
Method in brief: as §3

[24] = Stability in mouse liver microsomes assessed as compound turnover rate measured after 30 mins; format: ADME, Microsome; conditions: read-out: Drug metabolism
Method in brief: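 In vitro incubation of compound with liver microsomes: human (HLM) for 40 min, mouse (MLM) for 30 min. Reported as % turnover of parent compound.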

[25] = target: Rho-associated protein kinase 2 (Homo sapiens) (UniProt O75116); test: Inhibition of ROCK2 (unknown origin) at 10 uM relative to control
Method in brief: as §3

Chain of Tyrosine-protein kinase CSK (Homo sapiens) (P41240 2-450 limits assumed): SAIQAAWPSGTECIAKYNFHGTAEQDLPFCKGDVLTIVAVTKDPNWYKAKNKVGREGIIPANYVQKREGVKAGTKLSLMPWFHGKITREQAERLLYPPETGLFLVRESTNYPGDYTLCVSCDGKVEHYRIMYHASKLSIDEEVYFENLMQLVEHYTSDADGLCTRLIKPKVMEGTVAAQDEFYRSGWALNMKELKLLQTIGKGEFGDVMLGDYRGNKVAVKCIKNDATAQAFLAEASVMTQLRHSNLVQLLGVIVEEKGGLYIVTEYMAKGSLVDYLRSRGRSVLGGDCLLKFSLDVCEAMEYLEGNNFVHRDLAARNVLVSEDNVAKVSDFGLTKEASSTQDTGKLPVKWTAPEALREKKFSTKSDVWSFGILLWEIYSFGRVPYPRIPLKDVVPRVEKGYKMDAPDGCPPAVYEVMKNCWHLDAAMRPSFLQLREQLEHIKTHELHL
Chain of Fibroblast growth factor receptor 1 (Homo sapiens) (P11362 22-822 limits assumed): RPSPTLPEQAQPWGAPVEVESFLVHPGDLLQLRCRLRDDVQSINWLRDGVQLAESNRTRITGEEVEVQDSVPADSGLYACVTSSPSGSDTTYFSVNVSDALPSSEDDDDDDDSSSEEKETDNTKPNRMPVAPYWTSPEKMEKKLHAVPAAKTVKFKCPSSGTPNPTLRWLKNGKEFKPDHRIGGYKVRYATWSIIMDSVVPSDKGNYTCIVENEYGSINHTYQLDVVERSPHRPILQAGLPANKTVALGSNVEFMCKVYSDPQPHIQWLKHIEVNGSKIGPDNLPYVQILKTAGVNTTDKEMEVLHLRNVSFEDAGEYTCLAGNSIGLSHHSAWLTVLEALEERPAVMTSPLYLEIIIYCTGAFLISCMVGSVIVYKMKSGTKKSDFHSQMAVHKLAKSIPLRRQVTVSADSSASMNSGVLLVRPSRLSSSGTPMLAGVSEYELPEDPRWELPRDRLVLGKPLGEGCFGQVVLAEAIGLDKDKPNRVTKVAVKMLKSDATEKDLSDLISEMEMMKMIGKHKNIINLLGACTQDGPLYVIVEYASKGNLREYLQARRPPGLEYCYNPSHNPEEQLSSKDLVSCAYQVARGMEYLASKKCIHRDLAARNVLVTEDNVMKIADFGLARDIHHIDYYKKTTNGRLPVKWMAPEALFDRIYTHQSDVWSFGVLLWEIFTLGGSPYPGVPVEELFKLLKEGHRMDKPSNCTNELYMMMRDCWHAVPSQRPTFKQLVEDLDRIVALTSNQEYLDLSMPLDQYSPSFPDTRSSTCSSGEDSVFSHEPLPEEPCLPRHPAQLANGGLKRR
Chain of Insulin-like growth factor 1 receptor (Homo sapiens) (P08069 31-736 limits assumed): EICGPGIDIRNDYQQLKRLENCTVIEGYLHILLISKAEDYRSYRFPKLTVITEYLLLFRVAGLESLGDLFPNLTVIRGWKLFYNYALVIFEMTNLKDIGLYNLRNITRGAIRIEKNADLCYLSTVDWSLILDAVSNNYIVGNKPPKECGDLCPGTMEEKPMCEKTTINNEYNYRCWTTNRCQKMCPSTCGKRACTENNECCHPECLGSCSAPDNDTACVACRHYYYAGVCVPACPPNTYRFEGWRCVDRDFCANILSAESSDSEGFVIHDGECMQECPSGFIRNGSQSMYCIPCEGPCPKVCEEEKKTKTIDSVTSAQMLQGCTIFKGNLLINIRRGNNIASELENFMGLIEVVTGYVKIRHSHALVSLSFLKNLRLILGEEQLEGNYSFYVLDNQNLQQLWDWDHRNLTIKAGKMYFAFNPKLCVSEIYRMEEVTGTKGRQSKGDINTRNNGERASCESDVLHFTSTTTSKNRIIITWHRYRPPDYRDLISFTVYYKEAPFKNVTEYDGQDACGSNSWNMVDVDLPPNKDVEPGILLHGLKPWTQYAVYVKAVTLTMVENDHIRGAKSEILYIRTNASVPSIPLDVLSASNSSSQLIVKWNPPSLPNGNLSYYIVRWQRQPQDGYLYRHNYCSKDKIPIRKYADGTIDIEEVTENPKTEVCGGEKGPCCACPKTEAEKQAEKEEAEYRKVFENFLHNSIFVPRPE
Chain of Insulin-like growth factor 1 receptor (Homo sapiens) (P08069 741-1367 limits assumed): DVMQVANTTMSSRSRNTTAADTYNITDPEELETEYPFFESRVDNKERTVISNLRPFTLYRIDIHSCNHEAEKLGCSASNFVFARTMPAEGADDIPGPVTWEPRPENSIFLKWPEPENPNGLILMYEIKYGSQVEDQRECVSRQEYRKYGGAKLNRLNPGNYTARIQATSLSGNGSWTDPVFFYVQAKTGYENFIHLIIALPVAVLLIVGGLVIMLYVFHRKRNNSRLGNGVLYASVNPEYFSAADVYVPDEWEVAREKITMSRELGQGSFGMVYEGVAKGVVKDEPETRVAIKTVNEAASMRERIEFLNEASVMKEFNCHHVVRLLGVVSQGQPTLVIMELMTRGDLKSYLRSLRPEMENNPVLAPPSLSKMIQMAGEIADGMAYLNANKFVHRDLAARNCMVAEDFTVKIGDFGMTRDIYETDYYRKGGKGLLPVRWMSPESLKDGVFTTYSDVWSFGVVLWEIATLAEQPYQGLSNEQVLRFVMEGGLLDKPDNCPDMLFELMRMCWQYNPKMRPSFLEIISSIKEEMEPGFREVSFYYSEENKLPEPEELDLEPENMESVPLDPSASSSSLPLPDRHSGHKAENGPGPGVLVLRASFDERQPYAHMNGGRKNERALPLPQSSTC
Chain of Mitogen-activated protein kinase 9 (Homo sapiens) (P45984 whole entry, looked up): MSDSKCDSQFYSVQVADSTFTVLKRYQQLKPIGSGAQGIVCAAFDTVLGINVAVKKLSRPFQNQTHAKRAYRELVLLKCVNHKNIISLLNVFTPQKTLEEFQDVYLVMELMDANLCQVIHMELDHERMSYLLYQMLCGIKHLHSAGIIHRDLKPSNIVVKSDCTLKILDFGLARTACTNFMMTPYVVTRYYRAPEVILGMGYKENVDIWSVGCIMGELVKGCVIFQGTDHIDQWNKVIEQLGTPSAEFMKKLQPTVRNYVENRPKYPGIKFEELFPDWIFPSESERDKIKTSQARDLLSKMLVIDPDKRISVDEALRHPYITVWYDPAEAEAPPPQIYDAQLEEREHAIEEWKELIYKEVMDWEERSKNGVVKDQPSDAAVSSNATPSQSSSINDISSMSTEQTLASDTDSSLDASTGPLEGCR
Chain of Glycogen synthase kinase-3 beta (Homo sapiens) (P49841 whole entry, looked up): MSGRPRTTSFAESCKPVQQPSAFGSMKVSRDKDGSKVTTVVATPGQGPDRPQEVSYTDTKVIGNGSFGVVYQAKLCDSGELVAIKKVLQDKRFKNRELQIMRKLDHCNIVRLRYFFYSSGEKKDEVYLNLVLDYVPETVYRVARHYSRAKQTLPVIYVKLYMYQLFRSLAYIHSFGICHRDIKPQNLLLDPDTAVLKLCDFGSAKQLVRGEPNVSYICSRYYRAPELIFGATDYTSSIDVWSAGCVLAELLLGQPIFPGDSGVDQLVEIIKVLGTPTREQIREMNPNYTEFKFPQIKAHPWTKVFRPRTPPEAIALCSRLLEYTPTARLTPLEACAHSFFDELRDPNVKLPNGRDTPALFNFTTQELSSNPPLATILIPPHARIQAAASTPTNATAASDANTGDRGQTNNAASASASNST
Chain of Serine/threonine-protein kinase PAK 4 (Homo sapiens) (O96013 whole entry, looked up): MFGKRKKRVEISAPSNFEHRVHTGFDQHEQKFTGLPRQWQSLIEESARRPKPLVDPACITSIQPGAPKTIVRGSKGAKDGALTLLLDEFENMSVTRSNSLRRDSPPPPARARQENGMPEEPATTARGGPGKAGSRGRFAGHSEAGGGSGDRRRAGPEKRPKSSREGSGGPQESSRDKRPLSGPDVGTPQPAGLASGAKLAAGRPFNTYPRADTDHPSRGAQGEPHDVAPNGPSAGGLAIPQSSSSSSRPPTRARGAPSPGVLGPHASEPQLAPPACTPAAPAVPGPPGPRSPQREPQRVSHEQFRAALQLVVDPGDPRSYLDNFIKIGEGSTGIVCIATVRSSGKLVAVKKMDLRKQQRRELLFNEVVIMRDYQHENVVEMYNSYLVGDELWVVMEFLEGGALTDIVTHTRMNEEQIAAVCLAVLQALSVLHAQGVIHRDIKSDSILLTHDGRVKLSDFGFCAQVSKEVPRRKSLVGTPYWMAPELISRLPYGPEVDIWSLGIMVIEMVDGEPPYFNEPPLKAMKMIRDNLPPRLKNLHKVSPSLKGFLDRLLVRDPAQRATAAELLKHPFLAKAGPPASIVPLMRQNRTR
Chain of Serine/threonine-protein kinase Chk2 (Homo sapiens) (O96017 whole entry): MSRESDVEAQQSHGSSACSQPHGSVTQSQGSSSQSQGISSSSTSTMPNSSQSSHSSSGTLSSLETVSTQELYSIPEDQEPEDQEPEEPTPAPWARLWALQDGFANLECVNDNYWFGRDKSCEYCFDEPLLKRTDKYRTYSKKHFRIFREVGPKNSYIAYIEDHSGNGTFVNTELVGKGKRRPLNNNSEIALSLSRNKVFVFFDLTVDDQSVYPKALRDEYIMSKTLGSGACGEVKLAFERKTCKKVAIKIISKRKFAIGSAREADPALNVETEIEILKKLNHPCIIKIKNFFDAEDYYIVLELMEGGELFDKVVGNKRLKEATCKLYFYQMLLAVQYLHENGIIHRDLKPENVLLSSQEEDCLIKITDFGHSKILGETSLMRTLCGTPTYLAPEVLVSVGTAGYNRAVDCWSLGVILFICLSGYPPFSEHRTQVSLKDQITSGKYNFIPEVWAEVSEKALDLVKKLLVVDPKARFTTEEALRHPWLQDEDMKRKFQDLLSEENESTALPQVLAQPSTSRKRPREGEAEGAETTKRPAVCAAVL
Chain of Serine/threonine-protein kinase Nek6 (Homo sapiens) (Q9HC98 whole entry): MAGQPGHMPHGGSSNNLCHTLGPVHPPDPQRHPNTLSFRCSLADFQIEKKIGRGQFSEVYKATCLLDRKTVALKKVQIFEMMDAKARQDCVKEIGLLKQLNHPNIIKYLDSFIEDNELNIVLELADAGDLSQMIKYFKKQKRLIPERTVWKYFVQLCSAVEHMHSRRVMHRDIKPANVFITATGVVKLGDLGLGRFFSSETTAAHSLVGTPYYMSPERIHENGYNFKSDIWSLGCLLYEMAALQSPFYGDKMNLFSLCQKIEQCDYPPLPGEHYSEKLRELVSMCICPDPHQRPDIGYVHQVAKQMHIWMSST

Structure (SMILES) | inhibition [1] [%] | inhibition [2] [%] | inhibition [3] [%] | inhibition [4] [%] | inhibition [5] [%] | inhibition [6] [%] | inhibition [7] [%] | inhibition [8] [%] | inhibition [9] [%] | inhibition [10] [%] | inhibition [11] [%] | inhibition [13] [%] | inhibition [14] [%] | inhibition [15] [%] | inhibition [16] [%] | inhibition [17] [%] | inhibition [18] [%] | inhibition [21] [%] | inhibition [22] [%] | metabolised at 0.5 h [24] [%] | other results
Cc1n[nH]c2ccnc(OC3CCCCC3)c12 | 34 | 41 | 44 | 0 | 92 | 47 | 85 | 79 | 27 | 73 | 84 | 20 | 86 | 78 | 20 | 84 | 63 | 66 | 73 | 37 | inhibition [12]: 88%; inhibition [19]: 4%; inhibition [20]: 98%; inhibition [23]: 48%; inhibition [25]: 92%
Cc1n[nH]c2ccnc(Nc3ccccc3F)c12 | 25 | 54 | 26 | 10 | 43 | 22 | 44 | 66 | 43 | 53 | 66 | 8 | 55 | 36 | 17 | 61 | 26 | 54 | 38 | – | inhibition [12]: 80%; inhibition [19]: 12%; inhibition [20]: 81%; inhibition [23]: 28%; inhibition [25]: 62%
Cc1n[nH]c2ccnc(Nc3ccc4ncsc4c3)c12 | – | – | – | 0 | 77 | 8 | – | 72 | 13 | – | – | 0 | 56 | 19 | 0 | 84 | 36 | 49 | 73 | – | –
c1cc(-c2n[nH]c3ccnc(OC4CCOCC4)c23)cc(N2CCOCC2)n1 | – | – | – | – | – | – | – | – | – | – | – | – | – | – | – | – | – | – | – | 19 | –
CC(C)n1cc(-c2n[nH]c3ccnc(OC4CCOCC4)c23)cn1 | – | – | – | – | – | – | – | – | – | – | – | – | – | – | – | – | – | – | – | 20 | –
Cc1n[nH]c2ccnc(NC3CCCCC3)c12 | 13 | 45 | 30 | 9 | 55 | 13 | 40 | 80 | 0 | 23 | 69 | 0 | 32 | 28 | 10 | 59 | 37 | 41 | 51 | 13 | inhibition [12]: 80%; inhibition [19]: 13%; inhibition [20]: 88%; inhibition [23]: 51%; inhibition [25]: 79%
